The results in this text go back to ChEMBL document CHEMBL2040808, “Design, synthesis, and in vitro activity of novel 2'-O-substituted 15-membered azalides” (J Med Chem, 2012).

In data set [1] the test system is Plasmodium falciparum. The data set can be described thus: Antimalarial activity against chloroquine-resistant Plasmodium falciparum W2 infected in type A rhesus-positive human erythrocytes assessed as [3H]hypoxanthine incorporation after 48 hrs by scintillation counting. In kind it is functional, organism-based. The procedure, abridged:
(§1)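 Modified semiautomated microdilution: compounds dissolved in DMSO, diluted in RPMI 1640 with 10% v/v human plasma, serial 1:2 dilutions in triplicate. Infected erythrocytes at 3% hematocrit, 0.25−0.55% parasitemia. [3H]hypoxanthine at 12.5−16 μCi/mL final. Incubated 48 h, 37 °C, in 5% O2/3% CO2/92% N2. Harvested on fiberglass strips, scintillation counted. IC50 by nonlinear regression of concentration−response curves.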

The nature of data set [2]: Selectivity ratio of IC50 for human HepG2 cells to IC50 for chloroquine-sensitive Plasmodium falciparum 3D7A. Format: ADME, cell-based. The following applies: HepG2 cells versus Plasmodium falciparum 3D7A, read-out: Ratio IC50. Summed up:
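Selectivity is the HepG2 IC50 divided by the P. falciparum IC50. For HepG2, 50000 cells per well in RPMI 1640 with 10% FBS were exposed to 1:2 serial dilutions for 24 h at 37 °C, 5% CO2. MTS was added for 2 h and absorbance read at 490 nm. Parasite IC50 came from the 48 h [3H]hypoxanthine assay.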

In data set [3] the test system is Streptococcus pyogenes. Briefly: Antibacterial activity against Streptococcus pyogenes isolate 3565 by broth microdilution method. Format: functional. Summed up:
(§2)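 Standard broth microdilution MIC against macrolide-sensitive strains. For streptococci, 5% horse serum replaced lysed horse blood in the broth, and inocula were grown on Columbia agar with 5% sheep blood. S. aureus was grown on Mueller–Hinton agar.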
For orientation: In broth dilution the organism is exposed to a series of concentrations in liquid medium.

Data set [4] concerns Plasmodium falciparum. Briefly: Antimalarial activity against chloroquine-sensitive Plasmodium falciparum 3D7A infected in type A rhesus-positive human erythrocytes assessed as [3H]hypoxanthine incorporation after 48 hrs by scintillation counting. In kind it is functional, organism-based. Summed up:
as §1

Data set [5] concerns Streptococcus pneumoniae. Briefly: Antibacterial activity against Streptococcus pneumoniae isolate SP030 by broth microdilution method. In kind it is functional. The procedure, abridged: as §2
Data set [6] concerns Staphylococcus aureus. Briefly: Antibacterial activity against Staphylococcus aureus ATCC 13709 by broth microdilution method. Format: functional. Summed up:
as §2

The subject of data set [7] is HepG2. Briefly: Cytotoxicity against human HepG2 cells after 24 hrs by MTS assay. In kind it is cell-based. Conditions: HepG2, 24 h. The procedure, abridged: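 Hep G2 cells were kept in RPMI 1640 with 10% FBS at 37 °C and 5% CO2. Wells held 50000 cells and received 1:2 serial dilutions of compound (DMSO stock diluted in medium) for 24 h. MTS reagent was then added for 2 h, absorbance was read at 490 nm, and IC50 was taken from response curves.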
A general note: Tetrazolium assays rely on reduction of a dye to a coloured formazan, in cell work by metabolically active cells.

Data set [8] concerns Plasmodium falciparum. Briefly: Ratio of IC50 for azithromycin to compound IC50 for chloroquine-resistant Plasmodium falciparum W2 infected in type A rhesus-positive human erythrocytes assessed as [3H]hypoxanthine incorporation after 48 hrs by scintillation counting. Format: functional.
The test system of data set [9] is Plasmodium falciparum. Briefly: Ratio of IC50 for azithromycin to compound IC50 for chloroquine-sensitive Plasmodium falciparum 3D7A infected in type A rhesus-positive human erythrocytes assessed as [3H]hypoxanthine incorporation after 48 hrs by scintillation counting. In kind it is functional.
Data set [10] can be described thus: Selectivity ratio of IC50 for human HepG2 cells to IC50 for chloroquine-sensitive Plasmodium falciparum 3D7A. Conditions: HepG2 cells versus Plasmodium falciparum 3D7A.
A short description of data set [11]: Aqueous solubility of the compound at pH 4. In kind it is physicochemical.

Converted amounts (≈) assume the structure as drawn.

Turning to `CC[C@H]1OC(=O)[C@H](C)[C@@H](O)[C@H](C)[C@@H](O[C@@H]2O[C@H](C)C[C@H](N(C)C)[C@H]2OCCCNc2ccnc3cc(Cl)ccc23)[C@](C)(O)C[C@@H](C)CN(C)[C@H](C)[C@@H](O)[C@]1(C)O`, the figures for the IC50 in data set [1], in data set [4] and in data set [7] were 0.025 µM, 0.037 µM and 83 µM, respectively. The selectivity ratio in data set [2] and in data set [10] was 132 in each case. Moreover, the MIC in data set [3], in [5] and in [6] was more than 64 mg/L each time. The “Ratio IC50” value in data set [8] and in data set [9] was 3 each time. Further, the solubility (in general, how much of the substance goes into solution per volume) in data set [11] was more than 10 mg/mL.
In the case of `CC[C@H]1OC(=O)[C@H](C)[C@@H](O[C@H]2C[C@@](C)(OC)[C@@H](O)[C@H](C)O2)[C@H](C)[C@@H](O[C@@H]2O[C@H](C)C[C@H](N(C)C)[C@H]2OCCC(=O)NCCNc2ccnc3cc(Cl)ccc23)[C@](C)(O)C[C@@H](C)CN(C)[C@H](C)[C@@H](O)[C@]1(C)O`, the IC50 (in general, the concentration needed to halve the response being measured) came to 0.013 µM in data set [1], 0.018 µM in data set [4] and 18 µM in data set [7]. In addition, the selectivity ratio in [2] and in data set [10] was 132 each time. Moreover, the MIC in data set [3], in data set [5] and in data set [6] was 64 mg/L (≈ 62.5 µM) in each case. Besides, the “Ratio IC50” value in data set [8] and in data set [9] was 3 in each case. In data set [11], this compound showed a solubility of more than 10 mg/mL.
Turning to `CC[C@H]1OC(=O)[C@H](C)[C@@H](O[C@H]2C[C@@](C)(OC)[C@@H](O)[C@H](C)O2)[C@H](C)[C@@H](O[C@@H]2O[C@H](C)C[C@H](N(C)C)[C@H]2OCCCNCc2ccnc3ccccc23)[C@](C)(O)C[C@@H](C)CN(C)[C@H](C)[C@@H](O)[C@]1(C)O`, the IC50 stood at 0.078 µM in [1], 0.141 µM in data set [4] and 45 µM in data set [7]. For the same compound, the selectivity ratio in data set [2] and in data set [10] was 132 in each case. Moreover, the MIC in data set [3], in data set [5] and in [6] was more than 64 mg/L each time. The “Ratio IC50” value in [8] and in data set [9] was 3 each time. Also, the solubility in [11] was more than 10 mg/mL.
In the case of `CC[C@H]1OC(=O)[C@H](C)[C@@H](O[C@H]2C[C@@](C)(OC)[C@@H](O)[C@H](C)O2)[C@H](C)[C@@H](O[C@@H]2O[C@H](C)C[C@H](N(C)C)[C@H]2OCCCNCc2cnc3ccccc3c2)[C@](C)(O)C[C@@H](C)CN(C)[C@H](C)[C@@H](O)[C@]1(C)O`, the values for the IC50 in data set [1], in [4] and in data set [7] were 0.046 µM, 0.228 µM and 20 µM, respectively. Further, the selectivity ratio in [2] and in data set [10] was 88 throughout. The MIC in data set [3], in data set [5] and in data set [6] was more than 64 mg/L in each case. In addition, the “Ratio IC50” value in [8] and in [9] was 3 in each case. In data set [11], this compound had a solubility of more than 10 mg/mL.
Turning to `CC[C@H]1OC(=O)[C@H](C)[C@@H](O[C@H]2C[C@@](C)(OC)[C@@H](O)[C@H](C)O2)[C@H](C)[C@@H](O[C@@H]2O[C@H](C)C[C@H](N(C)C)[C@H]2OCCCNCc2ccc3ccccc3n2)[C@](C)(O)C[C@@H](C)CN(C)[C@H](C)[C@@H](O)[C@]1(C)O`, the IC50 in [1] was found to be 0.055 µM; in data set [4], 0.227 µM; in [7], 30 µM. The selectivity ratio in data set [2] and in [10] was 132 each time. Further, the MIC in data set [3], in data set [5] and in data set [6] was more than 64 mg/L throughout. The “Ratio IC50” value in [8] and in [9] was 3 in each case. Besides, the solubility in data set [11] was more than 10 mg/mL.
With `CC[C@H]1OC(=O)[C@H](C)[C@@H](O[C@H]2C[C@@](C)(OC)[C@@H](O)[C@H](C)O2)[C@H](C)[C@@H](O[C@@H]2O[C@H](C)C[C@H](N(C)C)[C@H]2OCCCN(C)Cc2ccnc3ccccc23)[C@](C)(O)C[C@@H](C)CN(C)[C@H](C)[C@@H](O)[C@]1(C)O`, the IC50 in data set [1] came out at 0.049 µM; in [4] it was 0.248 µM; in data set [7] it was 45 µM. Moreover, the selectivity ratio in [2] and in data set [10] was 132 in each case. Moreover, the MIC in data set [3], in data set [5] and in [6] was more than 64 mg/L each time. Besides, the “Ratio IC50” value in [8] and in data set [9] was 3 in each case. The solubility in data set [11] was more than 10 mg/mL.
As for `CC[C@H]1OC(=O)[C@H](C)[C@@H](O[C@H]2C[C@@](C)(OC)[C@@H](O)[C@H](C)O2)[C@H](C)[C@@H](O[C@@H]2O[C@H](C)C[C@H](N(C)C)[C@H]2OCCCN(C)Cc2cnc3ccccc3c2)[C@](C)(O)C[C@@H](C)CN(C)[C@H](C)[C@@H](O)[C@]1(C)O`, the IC50 in data set [1] came to 0.047 µM; in data set [4], 0.466 µM; in data set [7] it was 23 µM. In addition, the selectivity ratio in [2] and in [10] was 49 in each case. Besides, the MIC in data set [3], in data set [5] and in data set [6] was more than 64 mg/L throughout. For the same compound, the “Ratio IC50” value in [8] and in data set [9] was 3 in each case. The solubility in data set [11] was more than 10 mg/mL.
With `CC[C@H]1OC(=O)[C@H](C)[C@@H](O)[C@H](C)[C@@H](O[C@@H]2O[C@H](C)C[C@H](N(C)C)[C@H]2OCCCNCc2ccnc3ccccc23)[C@](C)(O)C[C@@H](C)CN(C)[C@H](C)[C@@H](O)[C@]1(C)O`, the IC50 in [1] is 0.432 µM; in [4] it was 0.54 µM; in data set [7] it was more than 100 µM. Also, the selectivity ratio in [2] and in data set [10] was 132 in each case. In addition, the MIC in data set [3], in data set [5] and in [6] was more than 64 mg/L each time. The “Ratio IC50” value in data set [8] and in data set [9] was 3 throughout. The same compound had a solubility in [11] of more than 10 mg/mL.
